This note sets out measurements from ChEMBL document CHEMBL1134510, “Adenosine analogues as selective inhibitors of glyceraldehyde-3-phosphate dehydrogenase of Trypanosomatidae via structure-based drug design” (J Med Chem, 2001).

Assay [1] is described as follows: In vitro inhibition of Trypanosoma cruzi GAPDH. Put shortly:
(§1)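 Spectrophotometric assay at 23 °C in 0.10 M triethanolamine/HCl, pH 7.5. Enzyme starts the reaction and inhibitors are in 5% DMSO-d₆. Initial rates over 0–2 min are compared with control. IC50 comes from ≥5 concentrations, or is extrapolated from ≥3 concentrations when above 50 µM.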

Assay [2] in a line: In vitro inhibition of Trypanosoma brucei GAPDH. Put shortly: as §1
Assay [3] can be described thus: In vitro inhibition of rabbit muscle GAPDH. Further details: species or system Oryctolagus cuniculus. An outline of the steps:
as §1

In a further assay the test system is Trypanosoma cruzi. Kind of assay: Effective concentration required to inhibit the growth of mammalian stage of Trypanosoma cruzi grown in murine 3T3 fibroblasts. The assay is classed as functional. The following applies: read-out: ED50 (the source's name). An outline of the steps:
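Tulahuen strain stably carrying E. coli lacZ. Mammalian stages are cocultured with mouse 3T3 fibroblasts in RPMI 1640 with 10% FBS at 37 °C, 5% CO₂. Intracellular growth is followed by a colorimetric β-galactosidase read-out. Assays were run twice.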

Assay [4] deals with Glyceraldehyde-3-phosphate dehydrogenase, glycosomal (Leishmania mexicana, UniProt Q27890). As to the kind of experiment: Inhibitory activity against Leishmania mexicana GAPDH. Put shortly:
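Spectrophotometric GAPDH assay at 23 °C in 0.10 M triethanolamine/HCl pH 7.5, read as NADH formation at 340 nm. Final: 5.0 mM MgSO4, 1.0 mM EDTA, 12.8 mM KH2PO4, 1.0 mM DTT, 1.0 mM NaN3, 0.45 mM NAD+, 1.87 mM fresh glyceraldehyde-3-phosphate, 5% DMSO-d6. Started with enzyme. Initial rates 0–2 min as % of control. IC50 from ≥5 concentrations (≤50 µM) or extrapolated from ≥3.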

In another assay the test system is Trypanosoma brucei. As to the kind of experiment: Effective concentration required to block the growth of bloodstream Trypanosoma brucei. In kind it is functional. The following applies: read-out: ED50 (the source's name). An outline of the steps: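 Bloodstream-form strain 427 trypomastigotes are grown in HMI-9 with 10% FBS at 37 °C, 5% CO₂. Triplicate wells are seeded at 5 × 10³ parasites per well with serially diluted drug. Growth is read with Alamar Blue at 48 h. Assays were run twice.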

Another assay deals with NIH3T3. As to the kind of experiment: Effective concentration required to inhibit the growth of murine 3T3 fibroblasts. The assay is classed as functional. The settings on record: Mus musculus, read-out: ED50 (the source's name).

Sequence of Glyceraldehyde-3-phosphate dehydrogenase, glycosomal (Q27890 whole entry, looked up): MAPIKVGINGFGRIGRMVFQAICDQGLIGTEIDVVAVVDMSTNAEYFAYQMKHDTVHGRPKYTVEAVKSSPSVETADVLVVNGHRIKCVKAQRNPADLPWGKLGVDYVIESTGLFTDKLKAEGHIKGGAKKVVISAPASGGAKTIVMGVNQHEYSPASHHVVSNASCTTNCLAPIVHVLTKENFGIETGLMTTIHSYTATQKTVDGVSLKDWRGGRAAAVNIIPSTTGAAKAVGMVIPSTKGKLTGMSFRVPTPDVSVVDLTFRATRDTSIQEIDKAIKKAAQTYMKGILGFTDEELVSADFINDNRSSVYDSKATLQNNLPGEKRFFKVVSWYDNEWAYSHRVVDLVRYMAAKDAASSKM

What is called IC50 is the concentration at which inhibition is half-maximal. Read a high IC50 as weaker potency in that assay. For the compound `O=C(N[C@@H]1[C@H](O)[C@@H](CO)O[C@H]1n1cnc2c(NCc3cc(O)cc4ccccc34)ncnc21)c1cc(Cl)cc(Cl)c1`, the half-inhibitory concentration (IC50) is 40 µM in assay [1], 55 µM in assay [2], greater than 50 µM in assay [3] and 25 µM in assay [4]. Also, the EC50 in the assay on Trypanosoma cruzi was determined as 41 µM; with Trypanosoma brucei it was 12 µM; in the assay with NIH3T3, 43 µM.

The compound `O=C(N[C@@H]1[C@H](O)[C@@H](CO)O[C@H]1n1cnc2c(NCc3cccc4ccccc34)ncnc21)c1cccc(Cl)c1` had a half-inhibitory concentration (IC50) in assay [4] of 6 µM.

The compound `COc1ccc(C(=O)N[C@@H]2[C@H](O)[C@@H](CO)O[C@H]2n2cnc3c(NCc4cccc5ccccc45)ncnc32)cc1O` returned an IC50 in assay [4] of 37 µM.

In the case of `COc1cc(C(=O)N[C@@H]2[C@H](O)[C@@H](CO)O[C@H]2n2cnc3c(NCc4cccc5ccccc45)ncnc32)ccc1O`, the IC50 in assay [4] worked out at 10 µM.

On to `COc1cc(OC)cc(C(=O)N[C@@H]2[C@H](O)[C@@H](CO)O[C@H]2n2cnc3c(NCc4cc(OC)cc5ccccc45)ncnc32)c1`, for which the IC50 is 7 µM in assay [1], 5 µM in assay [2], greater than 50 µM in assay [3] and 2 µM in assay [4]. In addition, the EC50 in the assay with Trypanosoma cruzi is 35 µM; in the assay with Trypanosoma brucei, 35 µM; in the assay on NIH3T3, greater than 50 µM.

For the compound `COc1ccc(C(=O)N[C@@H]2[C@H](O)[C@@H](CO)O[C@H]2n2cnc3c(NCc4cccc5ccccc45)ncnc32)cc1OC`, the half-maximal inhibitory concentration (IC50) is 7 µM in assay [1], 47 µM in assay [2], greater than 50 µM in assay [3] and 4 µM in assay [4]. In addition, the EC50 with Trypanosoma cruzi was 22 µM; in the assay on Trypanosoma brucei, 36 µM; with NIH3T3, greater than 55 µM.

As for `O=C(N[C@@H]1[C@H](O)[C@@H](CO)O[C@H]1n1cnc2c(NCc3cccc4ccccc34)ncnc21)c1cc(O)cc(O)c1`, the IC50 in assay [1] is 14 µM; in assay [2], 26 µM; in assay [3] it was greater than 50 µM; in assay [4], 5 µM. Also, the EC50 with Trypanosoma cruzi is greater than 50 µM; with Trypanosoma brucei, 50 µM; in the assay with NIH3T3, greater than 50 µM.

Turning to `COc1cc(OC)cc(C(=O)N[C@@H]2[C@H](O)[C@@H](CO)O[C@H]2n2cnc3c(NCc4cc(O)cc5ccccc45)ncnc32)c1`, the half-maximal inhibitory concentration (IC50) in assay [1] is 10 µM; in assay [2] it was 8 µM; in assay [3], greater than 50 µM; in assay [4], 2 µM. Also, the EC50 in the assay on Trypanosoma cruzi is greater than 50 µM; in the assay with Trypanosoma brucei, 38 µM; with NIH3T3 it was greater than 50 µM.

Turning to `O=C(N[C@@H]1[C@H](O)[C@@H](CO)O[C@H]1n1cnc2c(NCc3cccc4ccccc34)ncnc21)c1ccc(O)c(O)c1`, in assay [4], the half-maximal inhibitory concentration (IC50) is 18 µM.

Compound `COc1ccc(C(=O)N[C@@H]2[C@H](O)[C@@H](CO)O[C@H]2n2cnc3c(NCc4cccc5ccccc45)ncnc32)cc1` had a concentration for half-maximal inhibition (IC50) in assay [4] of 100 µM.

`COc1ccc(C(=O)N[C@@H]2[C@H](O)[C@@H](CO)O[C@H]2n2cnc3c(NCc4cccc5ccccc45)ncnc32)cc1OC(C)=O`: in assay [4], it took 78 µM to reach half-maximal inhibition (IC50). The IC50 values of the last two compounds are within 1.5-fold of each other.

`O=C(N[C@@H]1[C@H](O)[C@@H](CO)O[C@H]1n1cnc2c(NCc3cccc4ccccc34)ncnc21)c1ccc(O)cc1` displayed a concentration for half-maximal inhibition (IC50) in assay [4] of 80 µM.

In the case of `COc1cc(C(=O)N[C@@H]2[C@H](O)[C@@H](CO)O[C@H]2n2cnc3c(NCc4cccc5ccccc45)ncnc32)ccc1OC(C)=O`, the concentration for half-maximal inhibition (IC50) in assay [4] worked out at 10 µM.

In the case of `COc1cccc(C(=O)N[C@@H]2[C@H](O)[C@@H](CO)O[C@H]2n2cnc3c(NCc4cccc5ccccc45)ncnc32)c1`, the half-maximal inhibitory concentration (IC50) in assay [1] is 12 µM; in assay [2], 25 µM; in assay [3], greater than 50 µM; in assay [4], 6 µM. Further, the EC50 came out at 10 µM in the assay with Trypanosoma cruzi, 18 µM with Trypanosoma brucei and 40 µM in the assay on NIH3T3.

Consider `Nc1ncnc2c1ncn2C1O[C@H](CNC(=O)CC2CCCCC2)[C@@H](O)[C@H]1O` (some centres undefined), for which, in assay [4], the IC50 came out at 250 µM.

Regarding `Nc1ncnc2c1ncn2C1O[C@H](CNC(=O)C(c2ccccc2)c2ccccc2)[C@@H](O)[C@H]1O` (some centres undefined), the half-inhibitory concentration (IC50) in assay [4] is 250 µM.

For `COc1cccc(C(=O)N[C@@H]2[C@H](O)[C@@H](CO)O[C@H]2n2cnc3c(NCc4ccc(OC)c5ccccc45)ncnc32)c1`, the IC50 in assay [1] was 50 µM; in assay [2] it was 26 µM; in assay [3] it was greater than 50 µM; in assay [4], 6 µM. The EC50 with Trypanosoma cruzi was 12 µM; in the assay on Trypanosoma brucei, 10 µM; in the assay on NIH3T3 it was 50 µM.

As to `COc1cc(OC)cc(C(=O)N[C@@H]2C(Cn3cnc4c(NCc5ccccc5Sc5ccccc5CO)ncnc43)OC(CO)[C@@H]2O)c1` (some centres undefined), it took 75 µM to reach half-maximal inhibition in assay [4] (IC50).

In the case of `O=C(N[C@@H]1[C@H](O)[C@@H](CO)O[C@H]1n1cnc2c(NCc3cccc4ccccc34)ncnc21)c1cccc(O)c1`, the IC50 in assay [4] came to 25 µM.

On to `COc1cc(OC)cc(C(=O)N[C@@H]2C(Cn3cnc4c(Nc5ccc6ccccc6c5)ncnc43)OC(CO)[C@@H]2O)c1` (some centres undefined), for which, in assay [4], the IC50 turned out to be 60 µM. Against the preceding compound, the IC50 is about 2.4-fold higher.

In the case of `COc1cc(CNc2ncnc3c2ncn3[C@@H]2O[C@H](CO)[C@@H](O)[C@H]2NC(=O)c2cc(Cl)cc(Cl)c2)c2ccccc2c1`, the IC50 is 40 µM in assay [1], 45 µM in assay [2], greater than 50 µM in assay [3] and 25 µM in assay [4]. For the same compound, the EC50 was found to be 16 µM with Trypanosoma cruzi, 16 µM in the assay with Trypanosoma brucei and 32 µM with NIH3T3.

Consider `CC(=O)Oc1ccc(C(=O)N[C@@H]2[C@H](O)[C@@H](CO)O[C@H]2n2cnc3c(NCc4cccc5ccccc45)ncnc32)cc1OC(C)=O`, for which the IC50 in assay [4] turned out to be 25 µM. This lies in the double-digit micromolar range.

Consider `O=C(N[C@@H]1[C@H](O)[C@@H](CO)O[C@H]1n1cnc2c(NCc3cccc4ccccc34)ncnc21)c1ccc(Cl)cc1`, for which, in assay [4], the half-maximal inhibitory concentration (IC50) worked out at 100 µM. This IC50 is about 4-fold higher than that of the compound before.

In turn, `CC(=O)Oc1ccc(C(=O)N[C@@H]2[C@H](O)[C@@H](CO)O[C@H]2n2cnc3c(NCc4cccc5ccccc45)ncnc32)cc1` displayed an IC50 in assay [4] of 100 µM.

On to `COc1cc(OC)cc(C(=O)N[C@@H]2C(Cn3cnc4c(N)ncnc43)OC(CNC(=O)C(c3ccccc3)c3ccccc3)[C@@H]2O)c1` (some centres undefined), for which, in assay [4], inhibition was half-maximal at 60 µM (IC50).

Consider `COc1cc(OC)cc(C(=O)N[C@@H]2C(Cn3cnc4c(NCc5ccccc5)ncnc43)OC(CO)[C@@H]2O)c1` (some centres undefined), for which inhibition in assay [4] was half-maximal at 20 µM (IC50). This IC50 lies about 3-fold lower than the previous one.

Compound `COc1cc(OC)cc(C(=O)N[C@@H]2C(Cn3cnc4c(NCc5ccccc5C)ncnc43)OC(CO)[C@@H]2O)c1` (some centres undefined) yielded a half-inhibitory concentration (IC50) in assay [4] of 25 µM.

Take `COc1cc(OC)cc(C(=O)N[C@@H]2C(Cn3cnc4c(N)ncnc43)OC(CNC(=O)CC3CCCCC3)[C@@H]2O)c1` (some centres undefined): it took 100 µM to reach half-maximal inhibition in assay [4] (IC50).

On to `COc1cc(OC)cc(C(=O)N[C@@H]2C(Cn3cnc4c(NC5CCCc6ccccc65)ncnc43)OC(CO)[C@@H]2O)c1` (some centres undefined), for which the IC50 in assay [4] turned out to be 75 µM.

Consider `COc1cc(OC)cc(C(=O)N[C@@H]2C(Cn3cnc4c(NC(c5ccccc5)c5ccccc5)ncnc43)OC(CO)[C@@H]2O)c1` (some centres undefined), for which, in assay [4], 55 µM corresponded to half-maximal inhibition (IC50).

In assay [4], `COc1cc(OC)cc(C(=O)N[C@@H]2C(Cn3cnc4c(NCc5cccc(C)c5)ncnc43)OC(CO)[C@@H]2O)c1` (some centres undefined) yielded a 50% inhibitory concentration (IC50) of 25 µM.

`CN(C)c1cccc(C(=O)N[C@@H]2[C@H](O)[C@@H](CO)O[C@H]2n2cnc3c(NCc4cccc5ccccc45)ncnc32)c1` returned a concentration for half-maximal inhibition (IC50) in assay [4] of 25 µM. This lies in the double-digit micromolar range.

For the compound `CC(=O)Oc1cccc(C(=O)N[C@@H]2[C@H](O)[C@@H](CO)O[C@H]2n2cnc3c(NCc4cccc5ccccc45)ncnc32)c1`, in assay [4], the half-inhibitory concentration (IC50) came out at 50 µM.

Consider `O=C(Cn1ccnc1[N+](=O)[O-])NCc1ccccc1` [BENZNIDAZOLE], for which the IC50 in assay [3] was greater than 50 µM. Besides, the values for the EC50 in the assay with Trypanosoma cruzi and in the assay on NIH3T3 were 0.5 µM and greater than 50 µM, respectively.
